Measured values reported in ChEMBL document CHEMBL1123716, “Synthesis and tumor uptake of 5-halo-1-(2'-fluoro-2'-deoxy-beta-D-ribofuranosyl)[2-14C]uracils” (J Med Chem, 1987).
Where “and” joins values, the source holds several entries; their conditions need not be identical. Equal values may be shown once.

Key:
Settings in all cases: in vivo
[1] = system: Mus musculus; experiment: Tissue distribution in BDF1 female mice bearing an implanted lewis lung tumor after intravenous injection in spleen at 4 h.; format: ADME, organism-based
Method in brief: (§1)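 Female BDF₁ mice (18–20 g) carrying transplanted Lewis lung tumor received 23–193 kBq of the [2-¹⁴C]-labeled nucleoside in normal saline via tail vein. The compound was stored as a dry film and reconstituted just before use. Animals were killed at set times, and tissue ¹⁴C was measured by combustion and liquid scintillation. Values are mean ± SD % injected dose per gram of wet tissue, n = 6.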

[2] = system: Mus musculus; experiment: Tissue distribution in BDF1 female mice bearing an implanted lewis lung tumor after intravenous injection in spleen at 8 h.; format: ADME, organism-based; method in brief: as §1
[3] = system: Mus musculus; experiment: Tissue distribution in BDF1 female mice bearing an implanted lewis lung tumor after intravenous injection in muscle at 2 h.; format: ADME, organism-based; method in brief: as §1
[4] = system: Mus musculus; experiment: Tissue distribution in BDF1 female mice bearing an implanted lewis lung tumor after intravenous injection in skin at 24 h.; format: ADME, organism-based, Skin of body; method in brief: as §1
[5] = system: Mus musculus; experiment: Tissue distribution in BDF1 female mice bearing an implanted lewis lung tumor after intravenous injection in lung at 4 h; format: ADME, organism-based; method in brief: as §1
[6] = system: Mus musculus; experiment: Tissue distribution in BDF1 female mice bearing an implanted lewis lung tumor after intravenous injection in lung at 8 h.; format: ADME, organism-based; method in brief: as §1
[7] = system: Mus musculus; experiment: Tissue distribution in BDF1 female mice bearing an implanted lewis lung tumor after intravenous injection in tumor at 8 h.; format: ADME, organism-based
Method in brief: (§2)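 Female BDF1 mice (18–20 g) carrying a transplanted Lewis lung tumor were given 23–193 kBq of the [2-14C]-labelled nucleoside in normal saline by tail vein. Animals were killed at set times. Tissue 14C was counted by liquid scintillation, after combustion or directly. Values are percent of injected dose per gram wet tissue, as mean ± standard deviation of six animals.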

[8] = system: Mus musculus; experiment: Tissue distribution in BDF1 female mice bearing an implanted lewis lung tumor after intravenous injection in skin at 8 h.; format: ADME, organism-based, Skin of body; method in brief: as §1
[9] = system: Mus musculus; experiment: Tissue distribution in BDF1 female mice bearing an implanted lewis lung tumor after intravenous injection in heart at 0.25 h.; format: ADME, organism-based
Method in brief: (§3)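 Female BDF1 mice (18–20 g) with implanted Lewis lung tumor received the 2-14C compound by tail vein, 23–193 kBq in normal saline, reconstituted from a dry film just before use. Animals were killed at set times and tissues taken for 14C counting by combustion and liquid scintillation. Values are percent injected dose per gram wet tissue, mean ± standard deviation, six animals.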

[10] = system: Mus musculus; experiment: Tissue distribution in BDF1 female mice bearing an implanted lewis lung tumor after intravenous injection in bone at 4 h.; format: ADME, organism-based; method in brief: as §3
[11] = system: Mus musculus; experiment: Tissue distribution in BDF1 female mice bearing an implanted lewis lung tumor after intravenous injection in lung at 1 h.; format: ADME, organism-based; method in brief: as §1
[12] = system: Mus musculus; experiment: Tissue distribution in BDF1 female mice bearing an implanted lewis lung tumor after intravenous injection in stomach at 2 h.; format: ADME, organism-based; method in brief: as §1
[13] = system: Mus musculus; experiment: Tissue distribution in BDF1 female mice bearing an implanted lewis lung tumor after intravenous injection in skin at 4 h.; format: ADME, organism-based, Skin of body; method in brief: as §1
[14] = system: Mus musculus; experiment: Tissue distribution in BDF1 female mice bearing an implanted lewis lung tumor after intravenous injection in stomach at 1 h.; format: ADME, organism-based; method in brief: as §1
[15] = system: Mus musculus; experiment: Tissue distribution in BDF1 female mice bearing an implanted lewis lung tumor after intravenous injection in liver at 8 h.; format: ADME, organism-based; method in brief: as §1
[16] = system: Mus musculus; experiment: Tissue distribution in BDF1 female mice bearing an implanted lewis lung tumor after intravenous injection in heart at 2 h.; format: ADME, organism-based; method in brief: as §3
[17] = system: Mus musculus; experiment: Tissue distribution in BDF1 female mice bearing an implanted lewis lung tumor after intravenous injection in bone at 0.5 h.; format: ADME, organism-based; method in brief: as §3
[18] = system: Mus musculus; experiment: Tissue distribution in BDF1 female mice bearing an implanted lewis lung tumor after intravenous injection in skin at 0.5 h.; format: ADME, organism-based, Skin of body; method in brief: as §1
[19] = system: Mus musculus; experiment: Tissue distribution in BDF1 female mice bearing an implanted lewis lung tumor after intravenous injection in bone at 2 h.; format: ADME, organism-based; method in brief: as §3
[20] = system: Mus musculus; experiment: Tissue distribution in BDF1 female mice bearing an implanted lewis lung tumor after intravenous injection in kidney at 2 h.; format: ADME, organism-based; method in brief: as §3
[21] = system: Mus musculus; experiment: Tissue distribution in BDF1 female mice bearing an implanted lewis lung tumor after intravenous injection in blood at 0.5 h.; format: ADME, organism-based; method in brief: as §3
[22] = system: Mus musculus; experiment: Tissue distribution in BDF1 female mice bearing an implanted lewis lung tumor after intravenous injection in bone at 8 h.; format: ADME, organism-based; method in brief: as §3
[23] = system: Mus musculus; experiment: Tissue distribution in BDF1 female mice bearing an implanted lewis lung tumor after intravenous injection in stomach at 4 h.; format: ADME, organism-based; method in brief: as §1
[24] = system: Mus musculus; experiment: Tissue distribution in BDF1 female mice bearing an implanted lewis lung tumor after intravenous injection in blood at 4 h.; format: ADME, organism-based; method in brief: as §3
[25] = system: Mus musculus; experiment: Tissue distribution in BDF1 female mice bearing an implanted lewis lung tumor after intravenous injection in spleen at 0.5 h.; format: ADME, organism-based; method in brief: as §1
[26] = system: Mus musculus; experiment: Tissue distribution in BDF1 female mice bearing an implanted lewis lung tumor after intravenous injection in lung at 2 h.; format: ADME, organism-based; method in brief: as §1
[27] = system: Mus musculus; experiment: Tissue distribution in BDF1 female mice bearing an implanted lewis lung tumor after intravenous injection in blood at 0.25 h; format: ADME, organism-based; method in brief: as §3
[28] = system: Mus musculus; experiment: Tissue distribution in BDF1 female mice bearing an implanted lewis lung tumor after intravenous injection in liver at 4 h.; format: ADME, organism-based; method in brief: as §1
[29] = system: Mus musculus; experiment: Tissue distribution in BDF1 female mice bearing an implanted lewis lung tumor after intravenous injection in bone at 24 h.; format: ADME, organism-based; method in brief: as §3
[30] = system: Mus musculus; experiment: Tissue distribution in BDF1 female mice bearing an implanted lewis lung tumor after intravenous injection in tumor at 0.5 h.; format: ADME, organism-based; method in brief: as §2
[31] = system: Mus musculus; experiment: Tissue distribution in BDF1 female mice bearing an implanted lewis lung tumor after intravenous injection in liver at 1 h.; format: ADME, organism-based; method in brief: as §1
[32] = system: Mus musculus; experiment: Tissue distribution in BDF1 female mice bearing an implanted lewis lung tumor after intravenous injection in liver at 24 h.; format: ADME, organism-based; method in brief: as §1
[33] = system: Mus musculus; experiment: Tissue distribution in BDF1 female mice bearing an implanted lewis lung tumor after intravenous injection in liver at 0.25 h.; format: ADME, organism-based; method in brief: as §1
[34] = system: Mus musculus; experiment: Tissue distribution in BDF1 female mice bearing an implanted lewis lung tumor after intravenous injection in git(Section of intestine) at 24 h.; format: ADME, organism-based; method in brief: as §3
[35] = system: Mus musculus; experiment: Tissue distribution in BDF1 female mice bearing an implanted lewis lung tumor after intravenous injection in tumor at 0.25 h.; format: ADME, organism-based; method in brief: as §2
[36] = system: Mus musculus; experiment: Tissue distribution in BDF1 female mice bearing an implanted lewis lung tumor after intravenous injection in muscle at 8 h.; format: ADME, organism-based; method in brief: as §1
[37] = system: Mus musculus; experiment: Tissue distribution in BDF1 female mice bearing an implanted lewis lung tumor after intravenous injection in git(Section of intestine) at 0.5 h.; format: ADME, organism-based; method in brief: as §3
[38] = system: Mus musculus; experiment: Tissue distribution in BDF1 female mice bearing an implanted lewis lung tumor after intravenous injection in kidney at 4 h.; format: ADME, organism-based; method in brief: as §1
[39] = system: Mus musculus; experiment: Tissue distribution in BDF1 female mice bearing an implanted lewis lung tumor after intravenous injection in liver at 2 h.; format: ADME, organism-based; method in brief: as §1
[40] = system: Mus musculus; experiment: Tissue distribution in BDF1 female mice bearing an implanted lewis lung tumor after intravenous injection in stomach at 24 h.; format: ADME, organism-based; method in brief: as §1
[41] = system: Mus musculus; experiment: Tissue distribution in BDF1 female mice bearing an implanted lewis lung tumor after intravenous injection in tumor at 24 h.; format: ADME, organism-based; method in brief: as §2
[42] = system: Mus musculus; experiment: Tissue distribution in BDF1 female mice bearing an implanted lewis lung tumor after intravenous injection in blood at 1 h.; format: ADME, organism-based; method in brief: as §3
[43] = system: Mus musculus; experiment: Tissue distribution in BDF1 female mice bearing an implanted lewis lung tumor after intravenous injection in git(Section of intestine) at 0.25 h.; format: ADME, organism-based; method in brief: as §3
[44] = system: Mus musculus; experiment: Tissue distribution in BDF1 female mice bearing an implanted lewis lung tumor after intravenous injection in git(Section of intestine) at 4 h.; format: ADME, organism-based; method in brief: as §3

O=c1[nH]c(=O)n([C@H]2O[C@@H](CO)[C@H](O)[C@H]2F)cc1F
Tissue distribution [1]: 0.18 | Tissue distribution [2]: 0.09 | Tissue distribution [3]: 0.06 | Tissue distribution [4]: 0.004 | Tissue distribution [5]: 0.02 | Tissue distribution [6]: 0.01 | Tissue distribution [7]: 0.05 | Tissue distribution [8]: 0.01 | Tissue distribution [9]: 3.8 | Tissue distribution [10]: 0.07 | Tissue distribution [11]: 0.51 | Tissue distribution [12]: 0.07 | Tissue distribution [13]: 0.11 | Tissue distribution [14]: 0.38 | Tissue distribution [15]: 0.01 | Tissue distribution [16]: 0.08 | Tissue distribution [17]: 0.85 | Tissue distribution [18]: 1.18 | Tissue distribution [19]: 0.11 | Tissue distribution [20]: 0.84 | Tissue distribution [21]: 1.59 | Tissue distribution [22]: 0.03 | Tissue distribution [23]: 0.02 | Tissue distribution [24]: 0.02 | Tissue distribution [25]: 3.77 | Tissue distribution [26]: 0.07 | Tissue distribution [27]: 3.49 | Tissue distribution [28]: 0.02 | Tissue distribution [29]: 0.02 | Tissue distribution [30]: 3.88 | Tissue distribution [31]: 0.53 | Tissue distribution [32]: 0.005 | Tissue distribution [33]: 3.37 | Tissue distribution [34]: 0.01 | Tissue distribution [35]: 5.26 | Tissue distribution [36]: 0.01 | Tissue distribution [37]: 1.59 | Tissue distribution [38]: 0.08 | Tissue distribution [39]: 0.08 | Tissue distribution [40]: 0.005 | Tissue distribution [41]: 0.02 | Tissue distribution [42]: 0.54 | Tissue distribution [43]: 3.35 | Tissue distribution [44]: 0.04

O=c1[nH]c(=O)n([C@H]2O[C@@H](CO)[C@H](O)[C@H]2F)cc1Cl
Tissue distribution [1]: 0.17 | Tissue distribution [2]: 0.15 | Tissue distribution [3]: 0.15 | Tissue distribution [4]: 0.01 | Tissue distribution [5]: 0.06 | Tissue distribution [6]: 0.03 | Tissue distribution [7]: 0.07 | Tissue distribution [8]: 0.02 | Tissue distribution [9]: 3.07 | Tissue distribution [10]: 0.04 | Tissue distribution [11]: 0.43 | Tissue distribution [12]: 0.31 | Tissue distribution [13]: 0.04 | Tissue distribution [14]: 0.27 | Tissue distribution [15]: 0.03 | Tissue distribution [16]: 0.17 | Tissue distribution [17]: 0.41 | Tissue distribution [18]: 1.24 | Tissue distribution [19]: 0.08 | Tissue distribution [20]: 1.6 | Tissue distribution [21]: 1.82 | Tissue distribution [22]: 0.02 | Tissue distribution [23]: 0.07 | Tissue distribution [24]: 0.06 | Tissue distribution [25]: 1.08 | Tissue distribution [26]: 0.14 | Tissue distribution [27]: 3.54 | Tissue distribution [28]: 0.05 | Tissue distribution [29]: 0.01 | Tissue distribution [30]: 1.82 | Tissue distribution [31]: 0.47 and 0.6 | Tissue distribution [32]: 0.02 | Tissue distribution [33]: 2.39 | Tissue distribution [34]: 0.02 | Tissue distribution [35]: 2.62 | Tissue distribution [36]: 0.03 | Tissue distribution [37]: 1.02 | Tissue distribution [38]: 0.33 | Tissue distribution [39]: 0.15 | Tissue distribution [40]: 0.01 | Tissue distribution [41]: 0.03 | Tissue distribution [42]: 0.58 | Tissue distribution [43]: 1.91 | Tissue distribution [44]: 0.06
